Article PMC5621377 (Clinical cancer research : an official journal of the …, 2016)

Test system: patients with Rb+ advanced solid tumors or lymphomas
Experiment: Safety assessments, adverse events
Type: in vivo, human
How it was run: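 Oral test compound given daily 3-weeks-on/1-week-off in 28-day cycles, with doses escalated by a Bayesian logistic regression model with overdose control. Safety assessments, including ECGs, were done at baseline and at regular intervals. AEs were graded by CTCAE v4.0 and classed as suspected related to treatment. All patients dosed at least once were included; summaries were descriptive per dose level.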

[1] = 400 mg 3-weeks-on/1-week-off, n = 5
[2] = 600 mg 3-weeks-on/1-week-off, n = 67
[3] = 600 mg continuous dosing, n = 7
[4] = 750 mg 3-weeks-on/1-week-off, n = 14

CN(C)C(=O)c1cc2cnc(Nc3ccc(N4CCNCC4)cn3)nc2n1C1CCCC1 [ribociclib]
Nausea, Grade All, AE suspected related to study treatment [1]: 1 (20) n (%)
Neutropenia, Grade 3/4, AE suspected related to study treatment [1]: 1 (20) n (%)
Neutropenia, Grade All, AE suspected related to study treatment [1]: 2 (40) n (%)
Thrombocytopenia, Grade 3/4, AE suspected related to study treatment [1]: 0 n (%)
Thrombocytopenia, Grade All, AE suspected related to study treatment [1]: 1 (20) n (%)
Vomiting, Grade 3/4, AE suspected related to study treatment [1]: 0 n (%)
Vomiting, Grade All, AE suspected related to study treatment [1]: 2 (40) n (%)
Anemia, Grade 3/4, AE suspected related to study treatment [2]: 2 (3) n (%)
Anemia, Grade All, AE suspected related to study treatment [2]: 19 (28) n (%)
Appetite decreased, Grade 3/4, AE suspected related to study treatment [2]: 0 n (%)
Appetite decreased, Grade All, AE suspected related to study treatment [2]: 5 (7) n (%)
Blood creatinine increased, Grade 3/4, AE suspected related to study treatment [2]: 0 n (%)
Blood creatinine increased, Grade All, AE suspected related to study treatment [2]: 4 (6) n (%)
Diarrhea, Grade 3/4, AE suspected related to study treatment [2]: 2 (3) n (%)
Diarrhea, Grade All, AE suspected related to study treatment [2]: 18 (27) n (%)
Fatigue, Grade 3/4, AE suspected related to study treatment [2]: 2 (3) n (%)
Fatigue, Grade All, AE suspected related to study treatment [2]: 22 (33) n (%)
Leukopenia, Grade 3/4, AE suspected related to study treatment [2]: 13 (19) n (%)
Leukopenia, Grade All, AE suspected related to study treatment [2]: 31 (46) n (%)
Lymphopenia, Grade 3/4, AE suspected related to study treatment [2]: 12 (18) n (%)
Lymphopenia, Grade All, AE suspected related to study treatment [2]: 15 (22) n (%)
Nausea, Grade 3/4, AE suspected related to study treatment [2]: 1 (1) n (%)
Nausea, Grade All, AE suspected related to study treatment [2]: 30 (45) n (%)
Neutropenia, Grade 3/4, AE suspected related to study treatment [2]: 19 (28) n (%)
Neutropenia, Grade All, AE suspected related to study treatment [2]: 31 (46) n (%)
Thrombocytopenia, Grade 3/4, AE suspected related to study treatment [2]: 6 (9) n (%)
Thrombocytopenia, Grade All, AE suspected related to study treatment [2]: 23 (34) n (%)
Vomiting, Grade 3/4, AE suspected related to study treatment [2]: 0 n (%)
Vomiting, Grade All, AE suspected related to study treatment [2]: 17 (25) n (%)
Anemia, Grade 3/4, AE suspected related to study treatment [3]: 0 n (%)
Anemia, Grade All, AE suspected related to study treatment [3]: 2 (29) n (%)
Appetite decreased, Grade 3/4, AE suspected related to study treatment [3]: 0 n (%)
Appetite decreased, Grade All, AE suspected related to study treatment [3]: 0 n (%)
Blood creatinine increased, Grade 3/4, AE suspected related to study treatment [3]: 0 n (%)
Blood creatinine increased, Grade All, AE suspected related to study treatment [3]: 1 (14) n (%)
Diarrhea, Grade 3/4, AE suspected related to study treatment [3]: 0 n (%)
Diarrhea, Grade All, AE suspected related to study treatment [3]: 0 n (%)
Fatigue, Grade 3/4, AE suspected related to study treatment [3]: 1 (14) n (%)
Fatigue, Grade All, AE suspected related to study treatment [3]: 5 (71) n (%)
Leukopenia, Grade 3/4, AE suspected related to study treatment [3]: 5 (71) n (%)
Leukopenia, Grade All, AE suspected related to study treatment [3]: 6 (86) n (%)
Lymphopenia, Grade 3/4, AE suspected related to study treatment [3]: 2 (29) n (%)
Lymphopenia, Grade All, AE suspected related to study treatment [3]: 3 (43) n (%)
Nausea, Grade 3/4, AE suspected related to study treatment [3]: 0 n (%)
Nausea, Grade All, AE suspected related to study treatment [3]: 3 (43) n (%)
Neutropenia, Grade 3/4, AE suspected related to study treatment [3]: 5 (71) n (%)
Neutropenia, Grade All, AE suspected related to study treatment [3]: 6 (86) n (%)
Thrombocytopenia, Grade 3/4, AE suspected related to study treatment [3]: 0 n (%)
Thrombocytopenia, Grade All, AE suspected related to study treatment [3]: 2 (29) n (%)
Vomiting, Grade 3/4, AE suspected related to study treatment [3]: 0 n (%)
Vomiting, Grade All, AE suspected related to study treatment [3]: 2 (29) n (%)
patients with asymptomatic QTcF prolongation (600 mg/day (RDE)): 9%
Anemia, Grade 3/4, AE suspected related to study treatment [4]: 1 (7) n (%)
Anemia, Grade All, AE suspected related to study treatment [4]: 3 (21) n (%)
Appetite decreased, Grade 3/4, AE suspected related to study treatment [4]: 0 n (%)
Appetite decreased, Grade All, AE suspected related to study treatment [4]: 3 (21) n (%)
Blood creatinine increased, Grade 3/4, AE suspected related to study treatment [4]: 0 n (%)
Blood creatinine increased, Grade All, AE suspected related to study treatment [4]: 3 (21) n (%)
Diarrhea, Grade 3/4, AE suspected related to study treatment [4]: 0 n (%)
Diarrhea, Grade All, AE suspected related to study treatment [4]: 4 (29) n (%)
Fatigue, Grade 3/4, AE suspected related to study treatment [4]: 0 n (%)
Fatigue, Grade All, AE suspected related to study treatment [4]: 5 (36) n (%)
Leukopenia, Grade 3/4, AE suspected related to study treatment [4]: 0 n (%)
Leukopenia, Grade All, AE suspected related to study treatment [4]: 6 (43) n (%)
Lymphopenia, Grade 3/4, AE suspected related to study treatment [4]: 1 (7) n (%)
Lymphopenia, Grade All, AE suspected related to study treatment [4]: 6 (43) n (%)
Nausea, Grade 3/4, AE suspected related to study treatment [4]: 1 (7) n (%)
Nausea, Grade All, AE suspected related to study treatment [4]: 8 (57) n (%)
Neutropenia, Grade 3/4, AE suspected related to study treatment [4]: 5 (36) n (%)
Neutropenia, Grade All, AE suspected related to study treatment [4]: 8 (57) n (%)
Thrombocytopenia, Grade 3/4, AE suspected related to study treatment [4]: 3 (21) n (%)
Thrombocytopenia, Grade All, AE suspected related to study treatment [4]: 5 (36) n (%)
Vomiting, Grade 3/4, AE suspected related to study treatment [4]: 0 n (%)
Vomiting, Grade All, AE suspected related to study treatment [4]: 4 (29) n (%)
